Sampled rows, rich in hits. Any-hit rate of the full collection: about 0.79%.
hIAP act: increases human intestinal alkaline phosphatase activity; 0.16% of 330,000 active; P09923; activation factor at 10 µM; purified human IAP, CDP-Star luminescence, 30 min; active compounds read high; 1 = vehicle-only enzyme, 0 = enzyme-free background;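 active = activation factor of the enzyme at least 2-fold when tested at 20 µM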
Target sequence (P09923 whole entry, looked up): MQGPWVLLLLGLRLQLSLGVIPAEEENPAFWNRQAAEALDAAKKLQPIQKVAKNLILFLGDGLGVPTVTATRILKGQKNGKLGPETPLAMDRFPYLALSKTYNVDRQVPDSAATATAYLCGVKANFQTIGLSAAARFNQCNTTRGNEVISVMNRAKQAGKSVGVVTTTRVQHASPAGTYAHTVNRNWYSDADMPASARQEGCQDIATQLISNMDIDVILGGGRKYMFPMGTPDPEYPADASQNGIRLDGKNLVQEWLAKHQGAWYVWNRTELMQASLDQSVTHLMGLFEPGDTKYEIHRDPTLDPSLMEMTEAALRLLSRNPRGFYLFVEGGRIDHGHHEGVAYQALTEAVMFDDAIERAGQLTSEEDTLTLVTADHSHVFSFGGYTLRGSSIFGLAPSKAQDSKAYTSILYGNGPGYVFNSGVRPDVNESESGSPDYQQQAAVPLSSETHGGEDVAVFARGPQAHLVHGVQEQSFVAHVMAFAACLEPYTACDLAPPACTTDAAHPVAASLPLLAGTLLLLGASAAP
bIAP act: increases bovine intestinal alkaline phosphatase activity; 0.17% of 200,000 active; activation factor at 20 µM; purified bovine IAP, CDP-star luminescence, 30 min; active compounds read high; fold of DMSO-control signal, blank-subtracted;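 active = activation factor of 2 or more at 20 µM, a signal rise over negative controls twice the positive control's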
mIAP inh: blocks mouse intestinal alkaline phosphatase; purified mouse IAP, CDP-Star luminescence, 30 min; inhibition, % at 10 µM; 0.2% of 330,000 active; AID 2806;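 active = inhibition of at least 40% at 10 µM in the primary screen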;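 also: plate controls were DMSO with enzyme for no effect and no enzyme wells for full effect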
hIAP block: blocks human intestinal alkaline phosphatase; P09923; purified IAP, CDP-Star luminescence, 30 min; inhibition, % at 10 µM; 0.12% of 330,000 active;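 active = inhibition reaching a set limit with compound at 10 µM in the primary screen, cut at about 35% in these data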;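 also: plate controls were DMSO wells with enzyme for no effect and no-enzyme buffer wells for full effect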
bIAP inh: intestinal alkaline phosphatase (bovine) inhibition; purified bovine IAP, CDP-star luminescence, 30 min; inhibition, % at 20 µM; 190,000 tested, under 10 active;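 active = over 50% inhibition of intestinal alkaline phosphatase at 20 µM in the single-dose screen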
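test system = bovine IAP enzyme | medium = DEA buffer 100 mM, pH 9.8, with MgCl2 1.0 mM, ZnCl2 0.02 mM | detection = luminescence | dosing = single compound dose of 20 µM, 2% DMSO final | incubation = 30 min reaction at room temperature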
mIAP activ: mouse IAP activation; muIAP, CDP-Star luminescence, 30 min; active compounds read high; 1 = vehicle-only enzyme signal, 0 = enzyme-free wells; AID 2805; activation factor at 10 µM; 0.24% of 330,000 active;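 active = activation factor of at least 2 at 20 µM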
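Assay system: mouse IAP enzyme; Reagent: CDP-Star chemiluminescent phosphatase substrate; Compound: DMSO-dissolved test compounds; Incubation: 30 min, room temperature; Technique: luminescence from enzymatic CDP-Star hydrolysis; Controls: DMSO-only wells and no-enzyme negative control.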
An asterisk follows results filed as active; x = no result given.

SMILES	hIAP act	bIAP act	mIAP inh	hIAP block	bIAP inh	mIAP activ
CCc1ccc(-c2nc(CN3CCC(C(=O)NCCN(CC)c4ccccc4)CC3)c(C)o2)cc1	0.76	4.4*	-101	24	-336	2*
Cc1ccc(/C=C/C(=O)NC2=NCCS2)cc1	0.59	0.6	-2	41*	38	1
O=C(Cc1cccs1)NCCSc1c(-c2ccc(Cl)cc2)[nH]c2ccccc12	0.9	1.1	-154	10	-5	2.5*
S=C(NCCNCc1ccccc1)NC1CCCCC1	1.1	0.9	-109	-10	5	2.1*
Cc1ccc(/C=N/Nc2ncnc3nc[nH]c23)cc1	2.2*	x	12	-117	x	0.88
CCCCCCc1ccc(N2C[C@H](Cc3ccccc3)[C@@H](CC(=O)NCc3ccc(OC)cc3)C2=O)cc1	0.85	x	-100	14	x	2
C/C=C\C(=O)Nc1cccc(C2=NOC3(C2)C[C@@H](C(N)=O)N(C(=O)c2ccccc2)C3)c1 (stereo partly drawn)	0.92	x	44*	8	x	0.56
N#Cc1c(N)sc(=S)c2c1CCCCC2	1	0.9	48*	-4	12	0.52
O=C1NC(=S)S/C1=C/c1ccc(N2CCOCC2)o1	0.85	1	53*	15	-2	0.47
Cc1cc(C)nc(/N=C(\N)Nc2ccc(-c3ccccc3)cc2)n1	1.3	3.7*	-50	-34	-267	1.5
Cc1ccc2c(Cl)cc(Cl)c(OCC(=O)Nc3cccc(S(=O)(=O)N(C)C)c3)c2n1	0.9	0.7	1	10	33	0.99
CCOc1ccccc1NC(=O)c1cccc(NC(=O)CC(c2ccccc2)c2ccccc2)c1	0.96	1.1	-102	4	-6	2*
Cc1cc2nc(C3CCN(CC4COc5ccccc5O4)CC3)[nH]c2cc1C (stereo not drawn)	0.84	4.5*	-58	16	-350	1.6
O=C(NN1C(=O)/C(=C/c2cc([N+](=O)[O-])ccc2O)SC1=S)c1ccccc1O	1.1	x	51*	-5	x	0.49
O=C(Nc1ccccc1)Nc1cccc(Cl)c1Cl	1	0.9	-192	-3	13	2.9*
CSCC[C@H](NC(=O)N1CCn2c1nc1ccccc12)C(=O)NCc1ccccc1	0.82	x	0	18	x	1
O=C(Nc1ccc(Cl)cc1)NC1CCCC1Cc1ccco1 (stereo not drawn)	1.2	1.1	-178	-16	-10	2.8*
COC(=O)c1ccc(C2NC(=O)c3c(sc(C)c3C)N2)cc1 (stereo not drawn)	1.3	x	0	-29	x	1
O=C1S/C(=C\C=C\c2ccco2)C(=O)N1c1ccc(O)cc1	0.99	1.6	80*	1	-59	0.2
C#CCOCCOCCOCCNc1nc(N2CCN(C(=O)[C@H](Cc3cc4ccccc4[nH]3)n3cc([C@@H](N)C(C)CC)nn3)CC2)nc(N2CCN(C(=O)[C@H](Cc3cc4ccccc4[nH]3)n3cc([C@@H](N)Cc4ccc(O)cc4)nn3)CC2)n1 (stereo partly drawn)	1.1	2.2*	-108	-11	-116	2.1*
CCOC(=O)Cc1csc(NC(=O)CN2C(=O)c3ccccc3C2=O)n1	1	x	0	-2	x	1
Cc1cccc(S(=O)Cc2ccc(C(=O)N3CCOCC3)o2)c1 (stereo not drawn)	1.1	x	2	-8	x	0.98
COc1ccc(NC(=O)N(C)C[C@H]2Oc3ccc(NC(=O)NC4CCCCC4)cc3C(=O)N([C@H](C)CO)C[C@@H]2C)cc1	0.96	x	-105	4	x	2.1*
COc1ccc(CNC(=O)C(C)N(Cc2ccccc2OC)C(=O)c2snc(C(N)=O)c2N)cc1 (stereo not drawn)	0.94	x	6	6	x	0.94
COc1ccc(NC(=O)Nc2ccc3c(c2)C(=O)N([C@H](C)CO)C[C@H](C)[C@@H](CN(C)S(=O)(=O)c2ccccc2)O3)cc1	0.92	x	-231	8	x	3.3*
SMILES	hIAP act	bIAP act	mIAP inh	hIAP block	bIAP inh	mIAP activ
O=S(=O)(Nc1ccccc1N1CCCCC1)c1ccc(F)cc1	0.97	x	5	3	x	0.95
COc1ccc(S(=O)(=O)N(C)C[C@H]2Oc3ccc(NC(=O)Nc4ccc5c(c4)OCO5)cc3C(=O)N([C@H](C)CO)C[C@@H]2C)cc1	1	x	-129	-4	x	2.3*
Cc1ccccc1NCC(=O)N/N=C/c1c(C)c(C(=O)c2ccc(Cl)cc2)n2ccccc12	0.99	1	18	1	-3	0.82
Cc1ccc2[nH]c3c(=O)n(CC(=O)N4CCN(C)CC4)ncc3c2c1	0.87	x	2	13	x	0.98
O=c1c2c([N+](=O)[O-])cc([N+](=O)[O-])cc2sn1-c1ccc(Br)cc1	1.1	0.9	14	-7	8	0.86
CC1CN(C(=O)CCC(=O)NCCCc2ccccc2)c2ccccc2O1 (stereo not drawn)	0.87	x	-2	13	x	1
Cc1cccc(C(C)C)c1NC(=O)c1ccc(COc2ccc3c(C)cc(=O)oc3c2)cc1	1	1	0	-4	-3	0.99
COC(=O)c1ccc(NC(=O)Nc2ccc(F)cc2)cc1	0.99	0.7	-78	1	25	1.8
CCCc1c(NC(=O)Nc2ccc(F)cc2)cnn1-c1ccccc1	0.95	x	-130	5	x	2.3*
CC(=O)C1=C(C)NC(SCC(=O)c2ccc(Cl)c(Cl)c2)=C(C#N)C1c1ccco1 (stereo not drawn)	0.65	1	20	35*	3	0.8
Cc1nnc(NC(=O)C2CC(=O)N(c3ccc4c(c3)OCCO4)C2)s1 (stereo not drawn)	1	x	-1	-2	x	1
Cc1ccc(CC(=O)Nc2ncc([N+](=O)[O-])s2)cc1	0.88	1.1	8	12	-9	0.92
Cc1ccc(CSCc2nc3ccccc3[nH]2)cc1	x	2.3*	x	x	-131	x
Cc1cccc(C2=NN(c3ccccc3)[C@H](CO)[C@H]2c2ccc(Cl)cc2)c1	x	x	-101	x	x	2*
NNC(=S)Nc1ccc(S(=O)(=O)N2CCOCC2)cc1	0.99	x	7	1	x	0.93
COc1ccccc1OCCNC(=O)CSC(=S)N1CCCC1	1	x	-2	-2	x	1
CCN(CC)S(=O)(=O)c1ccc(C)c(NC(=S)NC2CCCCC2)c1	1	x	-104	-3	x	2*
O=C(NN=Cc1ccc(F)cc1)c1ccccc1NS(=O)(=O)c1cccs1	1.1	x	0	-6	x	1
COc1ccc2[nH]c(=O)c(CN(C(=O)c3ccncc3)C(C)(C)C)cc2c1	1.1	1	-4	-7	-3	1
OCCNc1ncnc2c1nnn2Cc1ccccc1	0.91	x	-9	10	x	1.1

Assay outcomes: PubChem, Sanford-Burnham Center for Chemical Genomics
